CendR NRP1 mod: alters CendR peptide binding to human NRP-1. 0.85% of 360,000 active. FAM-RPARPAR peptide binding to NRP-1, fluorescence polarization. inhibition, % at 25 µM;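 active = inhibition or corrected inhibition above about 18%, plus a signal ratio from 0.5 to 1.5, limit read from the data, passing the limit was not always enough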
FAS TE block: inhibitors of human fatty acid synthase thioesterase domain; P49327; recombinant FAS-TE, OMFH fluorogenic substrate, fluorescence endpoint; inhibition, % at 15 µM; 0.67% of 360,000 active; AID 602261;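 active = compounds whose normalised, plate-corrected inhibition of enzyme fluorescence in the single-dose primary screen is 50% or more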;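 note: 0% = DMSO with enzyme and 100% = substrate without enzyme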
Arr AP2 block: human beta-arrestin and AP2 interaction inhibition; 0.31% of 340,000 active; inhibition, % at 10 µM; FITC-arrestin peptide / GST-AP2 beads, flow cytometry; AP2 beta2 appendage carries R879A mutation;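 active = inhibition above a set limit, near 3 SD of compounds lacking own fluorescence, cut at about 54% in these data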;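 note: plate controls were DMSO wells for no effect and 5 µM unlabelled arrestin peptide for full effect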
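system = GST-tagged AP2 beta2-adaptin appendage (R879A) on 4 µm glutathione beads | reagent = FITC-labelled arrestin peptide probe, 50 nM final | schedule = compound with beads 12 min RT, then probe 1 h RT | signal = HyperCyt-sampled flow cytometry, FL1 channel, ex 488/em 535 nm | read-out = percent response from loss of bead-bound FITC fluorescence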
CaV13 FRET inh: Disruptors of the CACNA1D IQ motif to Ca2+-dependent inactivation inhibitor domain association, primary screening, Förster resonance energy transfer in intact living …. HEK cells, CFP/YFP FRET ICDI-IQ, plate reader, 10 min; percent FRET-ratio fall versus neutral wells. inhibition, % at 12.3 µM. 0.098% of 340,000 active;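 active = mean replicate inhibition of at least 30% and at least 1% of replicates passing that level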;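 note: 0% = median of the neutral control wells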
ADAM10 inh: inhibits human ADAM10. inhibition, % at 7 µM. recombinant ADAM10, EDANS/DABCYL FRET peptide cleavage, 3 h. O14672. 0.62% of 370,000 active;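 active = inhibition above a per-campaign cutoff equal to the mean of compounds falling between control-based bounds plus 3 SD, cut at about 20% in these data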;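 note: 0% = DMSO wells while the 100% control is not disclosed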
ADAM17 inh: ADAM17 inhibition, QFRET primary screen | P78536 | recombinant ADAM17, EDANS/DABCYL FRET peptide cleavage | inhibition, % at 6.95 µM | 0.83% of 370,000 active | AID 720648;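 active = inhibition above the mean of compounds lying between control limits plus 3 SD, set per campaign, cut at about 8.5% in these data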;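 note: 0% = DMSO-only wells as the low control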
Target sequence (P78536 215-824 limits assumed): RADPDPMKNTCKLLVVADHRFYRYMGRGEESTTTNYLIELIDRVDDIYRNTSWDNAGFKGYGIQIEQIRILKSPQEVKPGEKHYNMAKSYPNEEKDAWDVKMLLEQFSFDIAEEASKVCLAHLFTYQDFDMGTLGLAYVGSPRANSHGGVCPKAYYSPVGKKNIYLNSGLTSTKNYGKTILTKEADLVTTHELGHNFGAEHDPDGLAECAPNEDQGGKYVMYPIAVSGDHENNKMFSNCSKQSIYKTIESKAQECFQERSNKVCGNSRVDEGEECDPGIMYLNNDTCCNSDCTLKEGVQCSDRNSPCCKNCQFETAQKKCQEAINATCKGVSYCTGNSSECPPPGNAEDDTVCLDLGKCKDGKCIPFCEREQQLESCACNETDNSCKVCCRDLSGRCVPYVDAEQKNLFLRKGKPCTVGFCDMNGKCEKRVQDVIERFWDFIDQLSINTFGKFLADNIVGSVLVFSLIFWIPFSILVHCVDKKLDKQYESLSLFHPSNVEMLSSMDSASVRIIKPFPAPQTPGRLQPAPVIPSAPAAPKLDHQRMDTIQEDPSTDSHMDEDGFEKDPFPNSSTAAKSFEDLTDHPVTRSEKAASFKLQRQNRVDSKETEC
ADAM10 counter: inhibits human ADAM10 in ADAM17 exosite counter-screen; shares compounds with ADAM17 inh; recombinant ADAM10, EDANS/DABCYL FRET peptide cleavage, 3 h; inhibition, % at 6.95 µM; 47% of 2,900 active; AID 743256;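 active = mean inhibition over the triplicate runs exceeds the activity threshold set in the earlier primary screen, cut at about 20% in these data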;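 note: 0% = DMSO wells and 100% = marimastat wells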
ADAM17 confirm: human ADAM17 inhibition, confirmation. shares compounds with ADAM17 inh. recombinant ADAM17, EDANS/DABCYL QFRET peptide cleavage. inhibition, % at 6.95 µM. 65% of 2,900 active. AID 743257;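 active = mean inhibition across replicates above the hit cutoff set in the primary screen, cut at about 8.5% in these data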;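 note: 0% = DMSO wells and 100% = marimastat wells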
Active calls of the source: *; i = inactive; . = no result shown. Only some compounds are listed: those with a hit (about 2.9% of all), similar ones and a draw of the others.

SMILES	CendR NRP1 mod	FAS TE block	Arr AP2 block	CaV13 FRET inh	ADAM10 inh	ADAM17 inh	ADAM10 counter	ADAM17 confirm
CC(C)(C)c1ccc(C(=O)Nc2cc(Cl)c(F)cc2C(=O)O)cc1	.	.	.	.	-1	0	.	.
CCOC(=O)[C@H]1[C@H]2COc3ccc(Cl)cc3[C@@H]2N2C(=O)CN(Cc3ccccc3)C(=O)[C@@]12C	-10	14	5	-10	2	1	.	.
CCCn1c(SCC(=O)O)nc2ccccc21	2	-8	22	-8	.	.	.	.
COC(=O)C1=C(C)N=C2SC(C)C(=O)N2C1c1cccs1 (centres undefined)	2	-8	6	-3	11	9.6*	1	4
N#CCc1ccc(NS(=O)(=O)c2ccc(C3CCCCC3)cc2)cc1	4	30	10	-4	15	10.0*	24*	10*
Cn1c(N/N=C/c2cccs2)cc(=O)n(C)c1=O	-3	-2	9	-5	-91	-31	.	.
CCc1c(O)nc(SCC(=O)Nc2ccc(Cl)cc2)n(-c2ccccc2)c1=O	-13	-16	.	-10	-10	-2	.	.
COc1ccc(NC(=O)c2nc(C)c(C3(C)CC(c4cccnc4)=NO3)s2)cc1 (centres undefined)	17	8	-2	-8	11	11*	18	10*
CCOC(=O)c1ccc(NC(=S)NCc2ccc(F)cc2)cc1	1	14	1	-5	18	12*	14	10*
COc1ccccc1C(=O)Nc1ccc2nc(SCC(=O)N(C)C)sc2c1	-2	-6	1	-5	0	0	.	.
C[C@H](NC(=O)c1nc[nH]c1C(=O)NCC(=O)OCc1ccccc1)C(=O)OCc1ccccc1	11	15	4	-9	12	6	.	.
CCOC(=O)C1=C(C)Nc2ccccc2N/C1=N\S(=O)(=O)c1ccc(Cl)cc1	1	-6	0	-6	0	12*	4	5
COC(=O)c1cccc(N2C(=O)C[C@](Sc3ccc(OC)cc3)(C(=O)N3CCOCC3)[C@H]2c2ccc(OC)cc2)c1	.	.	.	.	18	14*	17	9
CCOC(=O)C1=C(O)/C(=C\c2cccs2)N=C1C	-4	-10	9	-9	16	10.0*	1	4
CCOc1ccccc1NC(=O)COC(=O)C(CC(C)C)N1C(=O)C2CC=CCC2C1=O (centres undefined)	-18	8	1	-6	10	2	.	.
CC1CCCN(c2nc(NCc3ccco3)nc(N)c2[N+](=O)[O-])C1 (centres undefined)	-14	10	-14	-3	18	9.7*	1	5
Cc1ccc(NC(=S)NC(=O)c2c(-c3ccccc3Cl)noc2C)cc1	3	29	-1	-6	11	10.0*	26*	14*
CC(Oc1ccc(Cl)cc1Cl)c1ccnc(N)n1 (centres undefined)	4	2	21	-2	16	9.2*	2	3
COc1cccc(C2Nc3ccccc3C(=O)N2Cc2ccccc2)c1 (centres undefined)	2	14	3	-4	i	-273	.	.
COCCN1C[C@@H](CO)O[C@@H](n2cnc3c(NC(C)C)ncnc32)C1	10	-8	.	-10	-7	-1	.	.
Cc1ccc(-c2cc(C(=O)NN=Cc3cccc(OCc4ccccc4)c3)[nH]n2)cc1C	.	.	.	.	7	11*	15	12*
O=C(OC1CCCCC1)c1ccc(NC(=O)c2ccco2)cc1	-3	17	6	-7	19	12*	21*	12*
CCCCCCn1c(=O)n2n(c1=O)[C@@H]1CN(S(=O)(=O)c3ccc(C)cc3)C[C@]1(O)[C@@H](OC(=O)NCc1ccc(OC)c(OC)c1)C2	0	8	.	-3	17	9.8*	23*	14*
COCCNC(=O)C1(C)CCN(C(=O)c2cc(C)nn2C(C)(C)C)C1 (centres undefined)	3	-8	.	-5	-8	-4	.	.
C[C@H]1CN(c2ccc(Br)cc2)C(=O)[C@@H]1CC(=O)Nc1ccccc1	-9	8	.	-3	9	11*	7	6
SMILES	CendR NRP1 mod	FAS TE block	Arr AP2 block	CaV13 FRET inh	ADAM10 inh	ADAM17 inh	ADAM10 counter	ADAM17 confirm
COc1ccc(C(=O)NCCN2C(=O)C3C4C=CC(C4)C3C2=O)cc1OC (centres undefined)	.	.	.	.	1	0	.	.
COC(=O)[C@]12C[C@H](CC(=O)NCCCN3CCCC3=O)C(=O)N(CCC3=CCCCC3)C1=C[C@H](COCc1ccccc1)O[C@@H]2C	.	.	.	-10	8	2	.	.
Cc1ccc(N(CC(=O)NCc2ccncc2)S(C)(=O)=O)cc1Cl	-6	-11	2	0	-6	-3	.	.
CC(=O)NC(c1cccc([N+](=O)[O-])c1)c1ccc2cccnc2c1O (centres undefined)	14	21	23	-4	9	2	.	.
CCOC(=O)c1ccc(NC(=S)NCc2ccc(S(N)(=O)=O)cc2)cc1	12	-1	-7	-1	6	1	.	.
CC(C)NC(=O)N[C@H]1C[C@@H]2O[C@@H](CO)CC[C@@H]2O[C@@H]1CCc1ccc(-c2ccc(F)cc2)cc1	.	.	.	.	5	3	.	.
Cc1ccc(N(CC(=O)NCc2cccnc2)S(C)(=O)=O)cc1C	7	0	-8	-4	13	10*	0	1
CCN(CC)C(=O)N1CCC(NC(=O)Cc2ccccc2)CC1	-3	-9	21	-3	3	9.4*	-6	1
CCOC(=O)N[C@@H](Cc1cccnc1)C(=O)N1CCC[C@H]1C(=O)NCCc1ccccc1Cl	.	.	.	.	7	0	.	.
Cc1onc(-c2ccccc2Cl)c1C(=O)Nc1ccc2c(c1)OCO2	-6	1	7	.	2	10*	11	9
O=C(C(=O)N(Cc1ccccc1)Cc1ccccc1)c1c(-c2ccccc2)[nH]c2ccccc12	-2	27	0	-3	22*	11*	42*	22*
CCCS(=O)(=O)NC(=O)C1(C)CCN(C(=O)Cc2ccc(F)cc2)C1 (centres undefined)	1	-7	.	-5	1	0	.	.
